An excerpt weighted towards active compounds, which were near 2.7% of everything screened.
IMP-1 inhibitor – inhibitors of Pseudomonas aeruginosa IMP-1 metallo-beta-lactamase | purified IMP-1, nitrocefin hydrolysis, epi-absorbance fluorescence | inhibition, % at 5.6 µM | actives 0.45% (n = 290,000);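 active means inhibition above the mean plus 3 SD of all compounds in the same screening run, cut at about 4.5% in these data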
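System – purified recombinant IMP-1 beta-lactamase · Input – IMP-1 dispensed at 0.2 nM · Timing – 15 min preincubation plus 25 min reaction at 25 °C · Signal – Epi-absorbance fluorescence, 480 nm excitation, 530 nm emission · Measure – percent IMP-1 inhibition derived from blank-referenced optical density · Controls – Enzyme-plus-DMSO low control, enzyme-free DMSO high control · Replication – singlicate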
VIM-2 inh – blocks Pseudomonas aeruginosa VIM-2 metallo-beta-lactamase | purified VIM-2, nitrocefin hydrolysis, epi-absorbance fluorescence | inhibition, % at 5.6 µM | actives 0.89% (n = 290,000) | AID 1527;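 active means inhibition above the mean of all tested compounds plus 3 SD, cutoff set per screening run, cut at about 7.5% in these data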;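 further: red hydrolysis product quenches plate fluorescence so inhibitors raise well fluorescence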
M18AAP inhibitor – blocks P. falciparum M18 aspartyl aminopeptidase | recombinant PfM18AAP, H-Glu-NHMec fluorogenic cleavage | inhibition, % at 7.35 µM | actives 1.2% (n = 290,000);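 active means inhibition above the campaign mean inhibition over all tested compounds plus 3 SD, cut at about 28% in these data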
CTSL1 counter – blocks F. hepatica cathepsin L1 in PFM18AAP counter-screen | inhibition, % at 5.96 µM | actives 0.49% (n = 300,000) | recombinant F. hepatica cathepsin L1, Z-Leu-Arg-MCA fluorescence;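 active means inhibition above the mean of all tested compounds plus 3 SD, set per screening campaign, cut at about 17% in these data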
Of the large screens only hits and unclear results are named; the others gave an inactive call.

Clc1ccc(-c2nc3ccncc3[nH]2)cc1	M18AAP inhibitor 29.1
Cc1ccc(OCc2nnc(SCC(=O)CC(=O)Nc3ccccc3)o2)cc1	CTSL1 counter 24.7
Cc1ccc(-n2c(=O)c3c4c(sc3n3c(=S)[nH]nc23)CCC4)cc1	none
N#Cc1cc2c(nc1SC1CCCCC1O)CCCC2 (stereo not given)	none
CC(=O)CS(=O)(=O)c1ccc(Oc2ccc(S(=O)(=O)CC(C)=O)cc2)cc1	CTSL1 counter 24.4
CC(C)(C)N1C(=O)c2ccc(C(=O)NCc3ccco3)cc2C1=O	none
O=C1Nc2ccccc2C12OCC1(CO2)COC2(OC1)C(=O)Nc1ccccc12 (stereo not given)	CTSL1 counter 28
CCCn1c(=N)n(CC(=O)c2ccc([N+](=O)[O-])cc2)c2ccccc21	CTSL1 counter 18.4
COc1ccccc1NC(=O)Cn1c(=O)sc2ccccc21	none
CCOC(=O)N1CCN(C(=O)c2ccc3c(c2)NC(=O)/C(=C/c2ccccc2)S3)CC1	none
CC(C)n1cc(C(N)=S)c(=O)n(Cc2ccccc2)c1=O	IMP-1 inhibitor 6.3
Cc1c(C)c2c(OCC(=O)NCc3cccnc3)cc3c(c2oc1=O)CCC(C)(C)O3	VIM-2 inh 8.8
CCc1cc[n+](C2=C([O-])c3ccccc3C(=O)/C2=N\S(=O)(=O)c2cccs2)cc1	CTSL1 counter 20
CSc1sccc1/C=N/O	none
Cc1c(CC(=O)O)c(=O)oc2c(C)c(OCc3ccccc3Br)ccc12	IMP-1 inhibitor 6.9
Cc1cc(C)cc(NC(=O)COc2ccc(C(=S)N3CCOCC3)cc2)c1	none
COc1cc(/C=C2/SC(=Nc3ccc(O)cc3)NC2=O)cc(OC)c1O	M18AAP inhibitor 32.6
Nc1c(N2CCCC2)cc(Cl)c2nonc12	CTSL1 counter 95
NC(=O)Nc1ccccc1C(=O)N1CCC(O)(c2ccc(Cl)cc2)CC1	none
Cc1ccc(-c2csc3ncnc(-n4cnc5ccccc54)c23)cc1	none
O=C(NCCCn1ccnc1)C(=O)NCC1OCCCN1S(=O)(=O)c1ccccc1 (stereo not given)	IMP-1 inhibitor 10
CCCCCCOC(=O)Cc1c(C)nc(-c2ccccc2)[nH]c1=O	none
O=C(O)c1ccccc1Oc1ccc(Oc2ccccc2)cc1	none
O=C(c1ccccc1Br)N1CCN(Cc2ccc3c(c2)OCO3)CC1	none
CC(C)COC(=O)c1ccc2c(c1O)C(=O)c1ccccc1C2=O	CTSL1 counter 24.4
O=C(CN1C(=O)NC2(CCCC2)C1=O)OCCOc1ccc(Cl)cc1Cl	none (no result: IMP-1 inhibitor, VIM-2 inh, M18AAP inhibitor)
COc1ccc(S(=O)(=O)c2ccc(OC)cc2)cc1	none
O=C(O)c1ccccc1C(=O)N1CCN(Cc2ccc3c(c2)OCO3)CC1	M18AAP inhibitor 28.6 (no result: CTSL1 counter)
COc1ccc(OC)c(NC(=O)C2CCCCC2C(=O)O)c1 (stereo not given)	none
O=C1CSC(=S)N1/N=C/C=C/c1ccccc1	M18AAP inhibitor 53.6
O=C(NNc1cccc(Cl)n1)C(F)(F)F	none
COc1ccc(OC)c(NC(=O)C2C3CCC(C3=C(C)C)C2C(=O)O)c1 (stereo not given)	VIM-2 inh 8.8
CCOc1c(Cl)cc(CNCc2ccccn2)cc1OC	none
CCOC(=O)N1CCN(C(=S)NC(=O)c2cncc(Br)c2)CC1	IMP-1 inhibitor 5.4
COc1ccc(Cl)cc1C(=O)OCC(=O)NC(=O)c1cccn1C	VIM-2 inh 11.3
COc1cc2cc(CN(Cc3nnnn3Cc3ccco3)C3CCCCC3)c(=O)[nH]c2cc1OC	VIM-2 inh 9.3
COCCCn1c(=S)[nH]c2c(sc3ccccc32)c1=O	none
Cc1cc(NC(=O)CCC(=O)N(c2ccc(F)cc2)C(C(=O)NC2CCCC2)c2cccnc2)no1 (stereo not given)	none
CSc1nnc2c(n1)OC(C)=Nc1ccccc1-2	VIM-2 inh 11
COc1ccc(NC(=O)c2cncc(Br)c2)cc1S(N)(=O)=O	none
Cc1ccc(-c2nnc3c4ccccc4c(C)nn23)cc1NC(=O)CN1CCOCC1	none (no result: CTSL1 counter)
Cc1ccc(S(=O)(=O)c2nc(C)oc2NCc2ccccc2)cc1	CTSL1 counter 34.8
O=C(/C=C/Nc1cccc(C(F)(F)F)c1)C(F)(F)F	IMP-1 inhibitor 5.9
COc1ccccc1-c1ccc(/C=C2\C=CC(=O)O2)o1	IMP-1 inhibitor 5.4
Cc1ccc(C(=O)Nc2ccc(N3CCN(C)CC3)cc2)cc1	VIM-2 inh 9.7
CC(C)[C@H](NC(=O)OCc1ccccc1)C(=O)NC(C=O)Cc1ccccc1 (stereo not given in full)	CTSL1 counter 112.5 (no result: IMP-1 inhibitor, VIM-2 inh, M18AAP inhibitor)
CCOc1ccc(S(=O)(=O)Nc2cc(SCC(=O)O)c(O)c3ccccc23)cc1	VIM-2 inh 10 (no result: CTSL1 counter)
COc1cccc(CNc2cccc3cccnc23)c1O	M18AAP inhibitor 31
COc1cccc(CN2CC(C(=O)NCc3ccc(Cl)s3)CCC2=O)c1 (stereo not given)	none (no result: CTSL1 counter)
NC(CC(=O)OC1CCCCC1)C(=O)OC1CCCCC1 (stereo not given)	IMP-1 inhibitor 5.4
C=C1c2cccc(O)c2C(O)=C2C(=O)[C@]3(O)C(O)=C(C(N)=O)C(=O)[C@@H](N(C)C)[C@@H]3[C@@H](O)[C@H]12	VIM-2 inh 8.6
CCCCc1ccc(-n2c(Cc3cccs3)n[nH]c2=S)cc1	none
CCOC(=O)C1=C(C)Nc2sc(C(=O)c3ccc(F)cc3)c(N)c2C1c1ccc(C(=O)OC)cc1 (stereo not given)	none
O=C(NCCCn1ccnc1)C(=O)NCC1OCCCN1S(=O)(=O)c1ccc(Cl)cc1 (stereo not given)	none
COc1ccc(N(CC(=O)NCCc2ccccc2)C(=O)c2csnn2)cc1OC	none
COCC(C)NS(=O)(=O)c1ccc(C(=O)NC(Cc2ccccc2)c2ccccc2)cc1 (stereo not given)	none
Cc1[nH]c2ccccc2c1C(=O)NS(=O)(=O)Nc1ccc(Cl)cc1	none
COc1cc([N+](=O)[O-])ccc1NC(=O)CCCOc1cccc(C)c1	none
O=C(Nc1ccc(N2CCOCC2)cc1)c1ccc(Br)o1	none
C=C(C)Cc1c(C)nc(-c2ccccc2)[nH]c1=O	CTSL1 counter 26.4
Cc1cc(C)n(CC(=O)n2c3c(c4ccccc42)CCCC3)n1	VIM-2 inh 10.3
CC1CN(c2ccc(NC(=S)Nc3ccc(N4CC(C)OC(C)C4)cc3)cc2)CC(C)O1 (stereo not given)	M18AAP inhibitor 29.1
O=C(NCS(=O)(=O)c1ccccc1)c1ccccc1	CTSL1 counter 29.8
CC(=O)N1CC(C)Sc2ccc(S(=O)(=O)NCc3ccc(Cl)cc3)cc21 (stereo not given)	none
CCn1c(C)nc2cc(C(=O)NNC(=O)Nc3cccc(Cl)c3)ccc21	M18AAP inhibitor 31
CCN(CCO)c1nc(SC)nc2c1sc1nc(-c3ccco3)c3c(c12)CCC3	IMP-1 inhibitor 12.1, CTSL1 counter 17.5

Screens (PubChem)
